Rows were chosen to be rich in hits. Some 2.3% of all compounds tested hit in one or more screens of this group.
OXTR ag: agonists of human oxytocin receptor; CHO-OTR cells, Fluo-8 calcium fluorescence; normalized: DMSO 0%, oxytocin 100%; activation, % at 3 µM; 320,000 tested, 0.32% active; AID 2435;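 active = activation above the mean of all tested compounds plus 3 SD, cutoff set per screening run, cut at about 20% in these data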;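 also: peak over basal fluorescence ratio from a 100 s FLIPR kinetic read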
TAAR1 antagonist: human TAAR1 antagonism. Q96RJ0. CHO RD-HGA16 TAAR1, Fluo-8 calcium fluorescence, antagonist. inhibition, % at 3 µM. 360,000 tested, 1.5% active. AID 624466;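 active = inhibition above a per-plate cutoff, the mean inhibition of test compounds on that plate plus 3 SD, cut at about 49% in these data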;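 also: 0% = DMSO plus EC80 beta-PEA response and 100% = DMSO alone without agonist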
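Test system – hTAAR1-expressing CHO RD-HGA16 cells, Gα16-coupled · Reagent – β-PEA at EC80 concentration, post-compound challenge · Compound dosing – 3 µM, single point · Timing – 140 s kinetic read after compound, 140 s after agonist · Detection – Fluo-8 intracellular calcium dye fluorescence, real-time kinetic reads · Control set – DMSO and EC80 PEA controls · Repeats – n of 1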
V1R ag counter: V1a receptor agonism, counter-screen for OXTR agonists. 320,000 tested, 0.25% active. CHO-V1R cells, Fluo-8 calcium fluorescence, agonist mode; 0% DMSO, 100% 3 nM vasopressin. AID 2797. P37288. activation, % at 3 µM;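 active = activation above the mean activation of all tested compounds plus 3 SD, per screening run, cut at about 20% in these data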;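 also: signal is peak over basal fluorescence ratio across a 100 second FLIPR read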
Target sequence (P37288 whole entry, looked up): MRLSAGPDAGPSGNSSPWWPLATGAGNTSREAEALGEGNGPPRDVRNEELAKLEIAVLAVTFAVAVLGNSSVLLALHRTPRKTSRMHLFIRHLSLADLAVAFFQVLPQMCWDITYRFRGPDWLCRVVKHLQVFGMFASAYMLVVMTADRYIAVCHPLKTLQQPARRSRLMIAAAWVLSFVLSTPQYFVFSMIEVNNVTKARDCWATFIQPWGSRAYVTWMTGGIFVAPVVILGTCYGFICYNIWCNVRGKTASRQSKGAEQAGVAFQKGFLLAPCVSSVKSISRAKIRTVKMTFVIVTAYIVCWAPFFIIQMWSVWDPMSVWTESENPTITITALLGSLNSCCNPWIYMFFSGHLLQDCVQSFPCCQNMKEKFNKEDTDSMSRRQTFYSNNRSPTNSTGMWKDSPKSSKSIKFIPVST
TAAR1 agonist: human TAAR1 agonism; CHO RD-HGA16 TAAR1, Fluo-8 calcium fluorescence; vehicle wells 0%, saturating PEA agonist 100%; 360,000 tested, 0.99% active; AID 624467; activation, % at 3 µM;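 active = activation above the mean activation of all test compounds in the run plus 3 SD, cut at about 38% in these data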
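System: CHO RD-HGA16 cells carrying human TAAR1 plus Gα16; Incubation: 17-24 h seeding, 75 min 37 °C dye, 30 min RT; Measured by: Fluo-8 fluorescence, 5 s baseline then 140 s kinetic read; Control set: DMSO and PEA EC100; Replication: single well for each compound.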
OXTR potentiate: human OXTR potentiation; P30559; CHO-OTR cells, Fluo-8 calcium fluorescence, potentiator mode; 0% = oxytocin EC15, 100% = EC100; activation, % at 3 µM; 320,000 tested, 0.061% active;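 active = activation above that plate's cutoff, the mean activation of tested compounds plus 3 SD, cut at about 6.6% in these data, passing the limit was not always enough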;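 also: 100% uses oxytocin at 75 nM as the full agonist control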
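test system = CHO-OTR cells, human receptor | compound = single-point 3.0 µM | schedule = 6 min compound pre-incubation at room temperature, 100 s kinetic read | signal = Fluo-8 no-wash calcium dye fluorescence, excitation 470-495 nm, emission 515-575 nm | repeats = single well per compound, singlicate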
TAAR1 nonsel count: nonselective antagonist in TAAR1 antagonist counter-screen; AID 651780; counterscreen cell line, calcium fluorescence, antagonist mode; inhibition, % at 3 µM; shares compounds with TAAR1 antagonist; 2,400 tested, 77% active; in the data active = inhibition above about 22%;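 also: CHO-Ga16 host cells stimulated with ATP at an EC80 level; 0% = agonist EC80 plus vehicle and 100% = vehicle without agonist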
TAAR1 antag conf: human TAAR1 antagonism, confirmed. shares compounds with TAAR1 antagonist. TAAR1-expressing cells, fluorescence antagonist read-out. inhibition, % at 3 µM. 2,400 tested, 40% active. AID 651785; in the data active = inhibition above about 49%;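 also: CHO-Ga16 host cells challenged with agonist PEA near its EC80; 0% = agonist at EC80 plus vehicle and 100% = vehicle with no agonist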
Ga16 ag counter: nonselective Ga16 agonist in TAAR1 antagonist counter-screen | shares compounds with TAAR1 antagonist | 2,400 tested, 18% active | AID 651953 | Ga16-expressing cells, calcium fluorescence, agonist counterscreen | activation, % at 3 µM; in the data active = activation above about 12%;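 also: 0% = vehicle wells and 100% = saturating stimulus response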
TAAR1 ag counter: TAAR1 agonism, antagonist counter-screen; shares compounds with TAAR1 antagonist; hTAAR1 cell line, fluorescence activation, agonist mode; activation, % at 3 µM; 2,400 tested, 2% active; in the data active = activation above about 37%;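 also: CHO cells stably expressing TAAR1 with calcium dye readout; 0% = DMSO vehicle and 100% = full agonist response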
Starred values were filed as active, the others as inactive; . = not tested or not shown.

SMILES	OXTR ag	TAAR1 antagonist	V1R ag counter	TAAR1 agonist	OXTR potentiate	TAAR1 nonsel count	TAAR1 antag conf	Ga16 ag counter	TAAR1 ag counter
Cc1cc(C)c(S(=O)(=O)N2CCCOC2CNC(=O)C(=O)NCCc2c[nH]c3ccccc23)c(C)c1 (stereo not given)	14	75*	7	32	-16	52*	68*	18*	24
O=C1c2cccc3cccc(c23)C(=O)N1CCCN1CCN(c2ccc(F)cc2)CC1	-3	-7	0	-3	-16	.	.	.	.
O=C(O)Cn1c(=O)c2c3c(sc2n(Cc2ccccc2F)c1=O)CCCC3	0	56*	0	3	0	5	38	3	7
Cc1ccccc1OCC(=O)NNC(=O)C1CCN(c2ncnc3sc(C)c(C)c23)CC1	-1	70*	4	24	-14	39*	57*	13*	30
C=CCn1c(=O)/c(=C/c2ccc(Cl)cc2)s/c1=C(/C#N)c1nnc2n1CCCCC2	-1	50*	-1	13	-6	27*	32	8	2
Cc1ccc2cc(NC(=O)c3ccc(C(C)(C)C)cc3)ccc2n1	-1	58*	0	13	-21	25*	42	7	3
O=C(/C=C/c1ccccc1)Nc1cccc(C(=O)NCCc2ccccc2)c1	.	68*	.	13	.	37*	57*	8	6
O=C(N/N=C/c1ccccn1)c1[nH]c2ccc([N+](=O)[O-])cc2c1-c1ccccc1	2	50*	1	9	-14	18	51*	12*	22
C#CCOCCOCCOCCNc1nc(N2CCN(C(=O)CCCCCCCCCCNC(=O)[C@@H](CCC(=O)O)n3cc(CCCCCN)nn3)CC2)nc(N2CCN(C(=O)CCCCCCCCCCNC(=O)[C@H](CO)n3cc(CCCCCN)nn3)CC2)n1	2	.	9	.	-7	.	.	.	.
COc1ccc(C(=O)NC(=S)NNC(=O)c2cccnc2)cc1	-1	-2	0	-2	-8	.	.	.	.
O=C1c2ccccc2C(c2nnnn2Cc2ccccc2)N1CCc1ccccc1F (stereo not given)	.	68*	.	16	.	29*	51*	9	9
COc1cc2cnc(-c3ccccc3)c(-c3cccc(C(F)(F)F)c3)c2cc1OC	-1	51*	-1	9	-8	15	19	2	2
COc1ccc(/C=N/NC(=O)c2ccccc2OCc2ccccc2)c(OC)c1	-2	49*	0	3	3	7	31	2	1
CC1(C)c2[nH]c3ccccc3c2C[C@@H]2C(=O)N(Cc3ccc(F)cc3)C(=O)N21	1	67*	3	23	-6	34*	50*	7	10
O=C(NCCCN1CCOCC1)c1ccccc1N1C(=O)[C@@H]2Cc3c([nH]c4ccccc34)C(c3cccc(Cl)c3)N2C1=O (stereo not given in full)	14	71*	4	18	-10	47*	70*	23*	27
COc1ccc(NC(=O)N(Cc2cc3ccc(OC)cc3[nH]c2=O)CC2CCCO2)cc1 (stereo not given)	-2	10	-1	15	-17	.	.	.	.
COc1ccc(N(C)C(=O)c2cn(CC(C)C)c(=O)c3cc(OC)c(OC)cc23)c(OC)c1	-2	-10	0	3	-8	.	.	.	.
COc1ccc(C2Nc3ccc4ccccc4c3-c3c2c(=O)oc2ccccc32)cc1 (stereo not given)	0	-3	-1	11	-3	.	.	.	.
C[C@@H]1COc2cc(N3CCN(Cc4ccccc4F)CC3)ccc2S(=O)(=O)N1	.	-7	.	0	.	.	.	.	.
NC1=NC[C@H](c2ccccc2)N1CCc1cccc(F)c1	1	0	0	7	1	.	.	.	.
COC(=O)/C=C/c1ccccc1CN1[C@@H](CC(=O)OC)c2ccccc2S1(=O)=O	1	107*	2	7	3	-2	10	3	5
Cc1ccccc1NC(=O)c1ccc(C)c(S(=O)(=O)Nc2ccccn2)c1	-1	-9	0	6	-6	.	.	.	.
COc1ccccc1N(C)S(=O)(=O)c1ccc(C(=O)Nc2cccc(Br)c2)cc1	3	70*	4	6	-9	36*	38	7	2
Clc1ccc(-c2cc(C3CCNCC3)[nH]n2)cc1	1	18	2	4	1	.	.	.	.
CN(CC(=O)Nc1ccccc1C(F)(F)F)C(=O)C1CCN(S(=O)(=O)c2ccc3c(c2)OCCO3)CC1	0	0	0	0	-1	.	.	.	.
SMILES	OXTR ag	TAAR1 antagonist	V1R ag counter	TAAR1 agonist	OXTR potentiate	TAAR1 nonsel count	TAAR1 antag conf	Ga16 ag counter	TAAR1 ag counter
Cc1ccccc1Cn1cc(NC(=O)c2cc(-c3cccs3)on2)cn1	1	62*	1	27	-10	33*	62*	22*	14
COc1cccc(C(=O)NCCS(=O)(=O)NCc2ccccn2)c1	0	-12	0	2	4	.	.	.	.
O=C(CN1C(=O)CCS(=O)(=O)c2ccccc21)NCCc1ccccc1	0	-4	0	16	-1	.	.	.	.
COc1cc(C(=O)Nc2cccc(-c3nnc(-c4ccco4)o3)c2)ccc1OC(C)=O	-1	64*	1	16	-8	26*	45	7	8
Cc1ccc(SCc2c(C(=O)N/N=C/c3ccccc3)nnn2-c2nonc2N)cc1	-1	29	0	1	-14	.	.	.	.
CCOC(=O)c1[nH]cnc1C(=O)Nc1cccc(OC)c1	-1	-9	1	1	-17	.	.	.	.
O=C(CSc1nc2[nH]ncc2c(=O)[nH]1)c1ccccc1	0	-8	1	4	3	.	.	.	.
CCC(C)Sc1cccc(-c2nc3ccc(C)cn3c2NCc2ccccc2)c1 (stereo not given)	-2	91*	-2	13	-12	45*	76*	9	12
N#C/C(=C/c1ccc(O)cc1)C(=O)NCc1ccc(Cl)cc1	13	4	7	34	-8	.	.	.	.
O=C(Nc1cccc(S(=O)(=O)C(F)F)c1)c1ccc(Cl)c(S(=O)(=O)N2CCOCC2)c1	11	74*	15	35	-19	50*	65*	19*	23
O=C(c1ccc2c(c1)OCO2)N1CCN(c2ccccn2)CC1	0	-17	0	1	-4	.	.	.	.
N#C/C(=C/c1ccc(N2CCOCC2)o1)C(=O)NC1CCCCC1	12	16	8	23	-8	.	.	.	.
CC[C@@]1(C(=O)OC)N[C@H](CN(C)C(=O)c2ccc(C(C)(C)C)cc2)[C@@H]2C(=O)N(Cc3ccccc3)C(=O)[C@@H]21	-1	66*	-2	12	5	28*	51*	7	8

Screening results from PubChem BioAssay.
